{
  "source": "paper PMC3108854",
  "about": "(Molecular and biochemical parasitology, 2010)",
  "key": {"Pf dUTPase": {"biological_target": "T1, Pf dUTPase (Plasmodium falciparum, UniProt Q8II92)", "T1 sequence (Q8II92 1-173)": "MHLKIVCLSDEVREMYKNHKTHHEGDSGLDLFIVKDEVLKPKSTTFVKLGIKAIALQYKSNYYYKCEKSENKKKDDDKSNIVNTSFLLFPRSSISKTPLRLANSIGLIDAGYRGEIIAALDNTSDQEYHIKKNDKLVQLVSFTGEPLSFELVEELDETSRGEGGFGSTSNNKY", "test": "dUTPase biochemical assay"}, "P. falciparum strain 3d7": {"system": "P. falciparum strain 3d7", "test": "erythrocyte-based P. falciparum strain 3d7 infection", "format": "cell-based", "settings": "Plasmodium falciparum, 3D7, read-out: EC50 against P. falciparum in vitro", "in_short": "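P. falciparum was grown in erythrocytes. The primary screen used 1.25 μM, and ≥50% growth inhibition counted as a hit. Hits were retested in 8-point dose-response curves for EC₅₀ against sulfadoxine-resistant 3D7 and multidrug-resistant W2. Compounds with CC₅₀/EC₅₀ <5 (Huh7 cells) or that quenched fluorescence were excluded.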"}, "[1]": {"biological_target": "Pf Adenylosuccinate Synthase (Plasmodium falciparum, UniProt Q9U8D3)", "sequence (Q9U8D3 whole entry)": "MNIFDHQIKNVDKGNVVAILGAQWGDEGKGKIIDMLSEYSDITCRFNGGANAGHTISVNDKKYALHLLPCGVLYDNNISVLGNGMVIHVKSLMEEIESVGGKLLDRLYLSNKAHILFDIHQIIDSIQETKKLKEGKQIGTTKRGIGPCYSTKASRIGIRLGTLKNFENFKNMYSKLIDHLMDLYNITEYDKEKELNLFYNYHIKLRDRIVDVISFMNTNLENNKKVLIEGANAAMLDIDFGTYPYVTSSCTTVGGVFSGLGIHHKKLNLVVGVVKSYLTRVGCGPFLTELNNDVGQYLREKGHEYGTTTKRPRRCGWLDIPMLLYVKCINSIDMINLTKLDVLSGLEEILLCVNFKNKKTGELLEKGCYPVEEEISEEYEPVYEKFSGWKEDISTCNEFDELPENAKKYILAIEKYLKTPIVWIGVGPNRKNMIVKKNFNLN", "test": "adenylosuccinate synthetase biochemical assay"}, "[2]": {"biological_target": "T2, Pf N-Myristoyl Transferase (Plasmodium falciparum, UniProt Q8ILW6)", "T2 sequence (Q8ILW6 1-410)": "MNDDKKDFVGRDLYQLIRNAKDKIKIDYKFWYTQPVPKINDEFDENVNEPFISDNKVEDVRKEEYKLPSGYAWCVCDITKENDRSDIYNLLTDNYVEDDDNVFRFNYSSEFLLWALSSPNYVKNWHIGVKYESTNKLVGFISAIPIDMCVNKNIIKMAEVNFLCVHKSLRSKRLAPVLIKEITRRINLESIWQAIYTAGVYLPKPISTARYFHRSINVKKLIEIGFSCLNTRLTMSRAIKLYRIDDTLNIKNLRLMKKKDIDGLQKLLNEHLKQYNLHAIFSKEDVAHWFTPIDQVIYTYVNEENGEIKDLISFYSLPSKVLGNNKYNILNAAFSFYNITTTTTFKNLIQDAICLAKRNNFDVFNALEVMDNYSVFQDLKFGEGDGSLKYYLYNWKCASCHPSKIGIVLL", "test": "N-myristoyltransferase biochemical assay", "settings": "read-out: NMT IC50, positive control"}},
  "data": [
    {"smiles": "O=c1ccn([C@H]2C[C@H](O)[C@@H](COC(c3ccccc3)(c3ccccc3)c3ccccc3)O2)c(=O)[nH]1", "note": "[2′-deoxy-5′-O-(triphenylmethyl)uridine]", "values": [
      {"measurement": "IC50", "setting": "Pf dUTPase", "value": 2.4, "unit": "µM"}
    ]},
    {"smiles": "O=P(O)(O)C(O)(Cc1ccccc1)P(=O)(O)O", "note": "[(1-hydroxy-2-phenylethylidene)bis-phosphonic acid]", "values": [
      {"measurement": "EC50", "setting": "P. falciparum strain 3d7", "value": "~7.05", "unit": "µM"}
    ]},
    {"smiles": "O=CN(O)CC(=O)O", "note": "[Hadacidin]", "values": [
      {"measurement": "IC50", "setting": "[1]", "value": 62, "unit": "µM"}
    ]},
    {"smiles": "O=C(O)C1=CC(=C(c2ccc(O)c(C(=O)O)c2)c2ccc(O)c(C(=O)O)c2)C=CC1=O", "note": "[aurintricarboxylate]", "values": [
      {"measurement": "IC50", "setting": "[2]", "value": "~3", "unit": "µM"}
    ]}
  ]
}
